How the values were obtained:
HeLa [1] = experiment: Inhibition of HIV-1 infectivity using BAL-1 strain against HeLa cell line was determined; type: functional; settings: Homo sapiens
[2] = target: C-C chemokine receptor type 5 (Homo sapiens, UniProt P51681); experiment: Inhibitory concentration for displacement of [125I]-MIP-1 alpha from recombinant human CC chemokine receptor 5 (CCR5) expressed in CHO cell; type: cell-based
How it was run: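 Competitive binding to CCR5 on CHO cell membranes, read as displacement of [125I]-labeled MIP-1α. IC50 values are means of triplicate determinations. Standard errors were normally <15% within an assay. Assay-to-assay variation was within ±2-fold, judged from a standard compound.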

HeLa [3] = experiment: Antiviral activities in a cell culture HIV-1 infectivity inhibition assay using HeLa cells plus 50% normal human serum; type: functional
[4] = target: Voltage-gated inwardly rectifying potassium channel KCNH2 (Homo sapiens, UniProt Q12809); experiment: Binding affinity against hERG Voltage-gated potassium channel subunit Kv11.1
Chain of Voltage-gated inwardly rectifying potassium channel KCNH2 (Q12809 whole entry): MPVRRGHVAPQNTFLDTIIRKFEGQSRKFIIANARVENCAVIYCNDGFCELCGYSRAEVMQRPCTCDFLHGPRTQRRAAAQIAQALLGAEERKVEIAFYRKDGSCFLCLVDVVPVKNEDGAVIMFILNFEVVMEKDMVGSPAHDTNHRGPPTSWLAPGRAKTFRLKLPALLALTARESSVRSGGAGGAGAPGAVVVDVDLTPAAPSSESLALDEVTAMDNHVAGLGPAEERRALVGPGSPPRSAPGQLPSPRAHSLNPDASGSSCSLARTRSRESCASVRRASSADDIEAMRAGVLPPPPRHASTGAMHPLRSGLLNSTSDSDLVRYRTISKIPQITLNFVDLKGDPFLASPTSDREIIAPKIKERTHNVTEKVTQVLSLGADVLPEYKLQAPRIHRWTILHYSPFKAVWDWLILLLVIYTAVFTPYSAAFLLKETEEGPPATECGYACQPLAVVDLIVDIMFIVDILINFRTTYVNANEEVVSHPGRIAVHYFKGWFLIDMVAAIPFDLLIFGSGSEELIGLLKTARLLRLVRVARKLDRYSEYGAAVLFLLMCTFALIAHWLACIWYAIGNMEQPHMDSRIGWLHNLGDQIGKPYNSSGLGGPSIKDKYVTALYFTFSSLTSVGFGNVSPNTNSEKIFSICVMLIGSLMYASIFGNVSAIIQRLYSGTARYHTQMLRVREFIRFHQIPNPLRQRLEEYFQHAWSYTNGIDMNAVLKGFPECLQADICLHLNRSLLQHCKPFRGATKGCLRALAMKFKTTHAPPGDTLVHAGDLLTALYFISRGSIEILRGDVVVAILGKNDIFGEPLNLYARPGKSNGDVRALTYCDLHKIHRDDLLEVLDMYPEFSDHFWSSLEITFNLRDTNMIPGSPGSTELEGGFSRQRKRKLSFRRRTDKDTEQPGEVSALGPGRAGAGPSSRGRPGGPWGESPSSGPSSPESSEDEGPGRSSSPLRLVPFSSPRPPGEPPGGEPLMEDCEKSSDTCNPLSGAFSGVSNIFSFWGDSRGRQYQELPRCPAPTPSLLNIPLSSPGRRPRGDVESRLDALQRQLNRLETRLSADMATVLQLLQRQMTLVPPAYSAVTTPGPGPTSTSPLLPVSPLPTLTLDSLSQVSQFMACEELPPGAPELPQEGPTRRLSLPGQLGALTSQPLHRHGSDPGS

HeLa [5] = experiment: Antiviral activities in a cell culture HIV-1 infectivity inhibition assay using HeLa cells; type: functional; settings: Homo sapiens
in vivo [6] = settings: rat, plasma
in vivo [7] = settings: rat
in vivo [8] = settings: rat; remark: listed apart in the source
D(3) dopamine receptor [9] = target: T1, D(3) dopamine receptor (Homo sapiens, UniProt P35462); experiment: (§1) Inhibitory activity against human dopamine receptor D3 at 10 uM
T1 sequence (P35462 whole entry): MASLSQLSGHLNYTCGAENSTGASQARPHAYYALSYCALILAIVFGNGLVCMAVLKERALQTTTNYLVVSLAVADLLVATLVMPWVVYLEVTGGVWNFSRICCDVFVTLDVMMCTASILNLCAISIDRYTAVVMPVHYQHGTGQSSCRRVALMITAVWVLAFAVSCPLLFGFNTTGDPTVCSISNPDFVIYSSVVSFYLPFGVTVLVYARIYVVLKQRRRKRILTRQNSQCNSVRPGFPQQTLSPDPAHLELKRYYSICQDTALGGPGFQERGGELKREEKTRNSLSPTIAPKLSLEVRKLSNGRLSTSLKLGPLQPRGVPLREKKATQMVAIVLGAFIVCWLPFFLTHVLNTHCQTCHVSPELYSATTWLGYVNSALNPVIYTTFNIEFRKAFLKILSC

[10] = target: T2, Sodium-dependent dopamine transporter (Homo sapiens, UniProt Q01959); experiment: (§2) Inhibitory activity against human dopamine transporter at 10 uM
T2 sequence (Q01959 whole entry): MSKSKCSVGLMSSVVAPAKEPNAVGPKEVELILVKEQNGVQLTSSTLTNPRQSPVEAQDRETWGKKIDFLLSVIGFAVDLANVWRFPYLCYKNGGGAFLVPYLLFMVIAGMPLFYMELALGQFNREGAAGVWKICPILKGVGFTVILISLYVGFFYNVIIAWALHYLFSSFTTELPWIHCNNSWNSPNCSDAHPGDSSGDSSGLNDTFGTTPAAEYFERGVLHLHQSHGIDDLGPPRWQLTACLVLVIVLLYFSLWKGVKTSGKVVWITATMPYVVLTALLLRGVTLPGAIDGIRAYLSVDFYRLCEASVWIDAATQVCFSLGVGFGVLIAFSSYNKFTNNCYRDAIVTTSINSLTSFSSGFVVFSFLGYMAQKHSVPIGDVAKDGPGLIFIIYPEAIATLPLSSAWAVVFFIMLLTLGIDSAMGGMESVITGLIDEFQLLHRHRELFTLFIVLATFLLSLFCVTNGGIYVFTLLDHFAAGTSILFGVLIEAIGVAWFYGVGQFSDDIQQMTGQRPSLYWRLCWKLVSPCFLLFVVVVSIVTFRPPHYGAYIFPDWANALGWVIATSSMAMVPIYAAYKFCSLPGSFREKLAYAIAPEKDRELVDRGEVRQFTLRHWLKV

[11] = target: Sodium-dependent noradrenaline transporter (Homo sapiens) (UniProt P23975); experiment: Inhibitory activity against human adrenergic norepinephrine transporter at 10 uM
Chain of Sodium-dependent noradrenaline transporter (Homo sapiens) (P23975 whole entry): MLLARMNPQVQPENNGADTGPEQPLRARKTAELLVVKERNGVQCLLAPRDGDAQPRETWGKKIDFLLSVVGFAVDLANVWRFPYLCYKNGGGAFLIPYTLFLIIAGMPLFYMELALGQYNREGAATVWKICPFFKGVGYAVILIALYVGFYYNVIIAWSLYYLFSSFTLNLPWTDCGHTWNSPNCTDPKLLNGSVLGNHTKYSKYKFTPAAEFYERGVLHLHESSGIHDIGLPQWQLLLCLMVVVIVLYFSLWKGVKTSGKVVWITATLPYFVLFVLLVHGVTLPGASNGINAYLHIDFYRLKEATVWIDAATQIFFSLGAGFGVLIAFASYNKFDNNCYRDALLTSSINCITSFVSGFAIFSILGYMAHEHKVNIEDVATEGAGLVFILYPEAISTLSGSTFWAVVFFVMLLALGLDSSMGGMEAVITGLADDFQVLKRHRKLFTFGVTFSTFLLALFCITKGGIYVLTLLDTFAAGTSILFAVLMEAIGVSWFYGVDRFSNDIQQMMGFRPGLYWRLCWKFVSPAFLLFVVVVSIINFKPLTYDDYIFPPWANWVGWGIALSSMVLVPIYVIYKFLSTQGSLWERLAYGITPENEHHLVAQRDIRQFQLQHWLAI

[12] = target: L-type calcium channel, benzothiazepine site (Rattus norvegicus, UniProt P22002+P27732+Q02485); experiment: Inhibition of binding to rat L-type Calcium channel benzothiazepine site at 10 uM; type: functional
[13] = (§3) Inhibitory activity against rat Na+ channel site 2 at 10 uM
[14] = Half life in dog (dosed as a mixture of five compounds at 0.5 mpk each via iv only); type: ADME, organism-based, Canis lupus familiaris; settings: in vivo
How it was run: (§4)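 Dogs received a five-compound cassette by iv only, 0.5 mpk of each compound.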

Canis familiaris [15] = experiment: […] AUCN in dog ( (dosed as a mixture of five compounds at 0.5 mpk each via iv only); type: ADME, organism-based, Canis lupus familiaris; settings: in vivo
[16] = Plasma clearance in dog (dosed as a mixture of five compounds at 0.5 mpk each via iv only); type: ADME, organism-based, Canis lupus familiaris; settings: read-out: Clp; how it was run: as §4
[17] = In vitro antiviral activity using peripheral blood mononuclear cell (PBMC) HIV-1 spread assay; type: functional; settings: Homo sapiens
[18] = In vitro antiviral activity using peripheral blood mononuclear cell (PBMC) HIV-1 spread assay in presence of 50% normal human serum; type: functional
Canis familiaris [19] = experiment: […] AUCN in dog (dosed as a mixture of five compounds at 0.5 mpk each via iv only); type: ADME, organism-based, Canis lupus familiaris; settings: in vivo
Canis familiaris [20] = experiment: Oral AUCN in dog (dosed at 0.5 mpk iv ); settings: in vivo, 0.5 mg/kg
in vivo [21] = settings: dog
in vivo [22] = settings: dog, plasma, iv, 0.5 mg/kg
D(3) dopamine receptor [23] = target: T1, D(3) dopamine receptor; experiment: as §1; remark: listed apart in the source
[24] = target: T2, Sodium-dependent dopamine transporter; experiment: as §2; remark: listed apart in the source
Rattus norvegicus = organism: Rattus norvegicus; experiment: as §3

Chain of C-C chemokine receptor type 5 (P51681 whole entry): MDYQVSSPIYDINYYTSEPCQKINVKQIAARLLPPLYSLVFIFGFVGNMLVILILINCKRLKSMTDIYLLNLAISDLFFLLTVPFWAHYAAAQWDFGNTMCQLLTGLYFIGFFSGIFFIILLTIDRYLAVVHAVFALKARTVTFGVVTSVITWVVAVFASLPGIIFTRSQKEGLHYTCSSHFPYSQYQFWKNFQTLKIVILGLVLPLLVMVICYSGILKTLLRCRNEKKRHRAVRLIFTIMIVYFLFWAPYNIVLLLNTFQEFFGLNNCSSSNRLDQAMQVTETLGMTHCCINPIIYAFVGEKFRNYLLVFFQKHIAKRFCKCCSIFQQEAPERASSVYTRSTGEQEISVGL

Row | SMILES | IC50 [2] [nM] | IC90 (HeLa [3]) [nM] | IC90 (HeLa [5]) [nM] | bioavailability (in vivo [7]) [%] | half-life (in vivo [8]) [h] | inhibition (D(3) dopamine receptor [9]) [%] | inhibition [10] [%] | inhibition [11] [%] | inhibition at 10 µM [12] [%] | half-life [14] [h] | clearance [16] [mL/min/kg] | other results
1 | CCn1nc(Cc2ccccc2)cc1C1CCN(C[C@H]2CN([C@@H](C(=O)O)C3CCCCC3)C[C@@H]2c2ccccc2)CC1 |  |  |  |  |  |  |  |  |  |  |  | IC90 (HeLa [1]): 0.4 nM
2 | CCn1nc(Cc2ccc(-c3ccccc3)cc2)cc1C1CCN(C[C@H]2CN([C@@H](C(=O)O)C3CCCCC3)C[C@@H]2c2cccc(F)c2)CC1 | 0.3 | 11 | 0.4 | 18 | 1.3 |  |  |  |  |  |  | Ki [4]: 400 nM; clearance (in vivo [6]): 5.3 mL/min/kg
3 | CC[C@H](C)[C@H](C(=O)O)N1C[C@H](CN2CCC(c3cc(Cc4ccc(OC)c(OC)c4)nn3CC)CC2)[C@@H](c2cccc(F)c2)C1 | 1.5 | 33 | 0.4 |  |  | 35 | -4 | 15 | 36 |  |  | IC50 [13]: 7200 nM
4 | CCn1nc(Cc2ccc(OC)c(OC)c2)cc1C1CCN(C[C@H]2CN([C@@H](C(=O)O)C(C)(C)C)C[C@@H]2c2cccc(F)c2)CC1 | 1.2 | 11 | < 0.14 | 33 | 1.1 | 44 | 9 | 3 | -8 | 2.1 | 14 | AUC N (Canis familiaris [15]): 1.9 uM hr dose-1; IC95 [17]: 1.6 nM; IC95 [18]: 31 nM; IC50 [13]: 3200 nM; clearance (in vivo [6]): 2.1 mL/min/kg
5 | CCn1nc(Cc2ccccc2)cc1C1CCN(C[C@H]2CN([C@@H](C(=O)O)C(C)(C)C)C[C@@H]2c2cccc(F)c2)CC1 |  | 100 |  |  |  |  |  |  |  | 0.75 | 25 | AUC N (Canis familiaris [19]): 1.2 uM hr dose-1; AUC N (Canis familiaris [20]): 2.3 µM hr dose-1; half-life (in vivo [21]): 0.64 h; clearance (in vivo [22]): 13 mL/min/kg
6 | CC[C@H](C)[C@H](C(=O)O)N1C[C@H](CN2CCC(c3cc(Cc4ccc(OC(F)(F)F)cc4)nn3CC)CC2)[C@@H](c2cccc(F)c2)C1 | 1.1 | 33 | 0.4 | 41 | 2.3 |  |  | 42 | 46 | 3.1 | 3.8 | AUC N (Canis familiaris [15]): 6.8 uM hr dose-1; IC50 (D(3) dopamine receptor [23]): 2700 nM; IC50 [24]: 3600 nM; IC95 [17]: 2.5 nM; IC95 [18]: 20 nM; IC50 [13]: 1200 nM; clearance (in vivo [6]): 8.8 mL/min/kg
7 | CCn1nc(Cc2ccc(C#N)cc2)cc1C1CCN(C[C@H]2CN([C@@H](C(=O)O)C(C)(C)C)C[C@@H]2c2cccc(F)c2)CC1 | 1.3 | 3.7 | < 0.14 |  |  |  | 17 | 23 | 1 |  |  | IC50 (D(3) dopamine receptor [23]): 4000 nM; inhibition (Rattus norvegicus): 44%
8 | CCn1nc(Cc2ccc(C(F)(F)F)cc2)cc1C1CCN(C[C@H]2CN([C@@H](C(=O)O)C(C)(C)C)C[C@@H]2c2cccc(F)c2)CC1 | 0.3 | 33 | 0.4 |  |  |  |  |  |  | 2.8 | 5.5 | AUC N (Canis familiaris [19]): 4.9 uM hr dose-1
9 | CCn1nc(Cc2ccc(S(C)(=O)=O)cc2)cc1C1CCN(C[C@H]2CN([C@@H](C(=O)O)C(C)(C)C)C[C@@H]2c2cccc(F)c2)CC1 | 1.6 | 11 | < 0.14 |  |  | 39 | 36 | 13 | 15 | 0.55 | 108 | AUC N (Canis familiaris [15]): 0.24 uM hr dose-1; inhibition (Rattus norvegicus): 7%; IC95 [17]: 6.2 nM; IC95 [18]: 8.1 nM
10 | CCn1nc(Cc2ccccc2)cc1C1CCN(C[C@H]2CN([C@@H](C(=O)O)C(C)C)C[C@@H]2c2cccc(F)c2)CC1 |  | 300 |  |  | 1.4 | 45 | 15 | 21 | -3 |  |  | inhibition (Rattus norvegicus): 32%
11 | CC[C@H](C)[C@H](C(=O)O)N1C[C@H](CN2CCC(c3cc(Cc4ccccc4)nn3CC)CC2)[C@@H](c2cccc(F)c2)C1 |  | 100 |  | 13 | 0.54 |  |  |  |  |  |  | Ki [4]: 30000 nM
